The target of assay [1] is T1, Gonadotropin-releasing hormone receptor (Rattus norvegicus) (UniProt P30969).
T1 sequence (whole entry): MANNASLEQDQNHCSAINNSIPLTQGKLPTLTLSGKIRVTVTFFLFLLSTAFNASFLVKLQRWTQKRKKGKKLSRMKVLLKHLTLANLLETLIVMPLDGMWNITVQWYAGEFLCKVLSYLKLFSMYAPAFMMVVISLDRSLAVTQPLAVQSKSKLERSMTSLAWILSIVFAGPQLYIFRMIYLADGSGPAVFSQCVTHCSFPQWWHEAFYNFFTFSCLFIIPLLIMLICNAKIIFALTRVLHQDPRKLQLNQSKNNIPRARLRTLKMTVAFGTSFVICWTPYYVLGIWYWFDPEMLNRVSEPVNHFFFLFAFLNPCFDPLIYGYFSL
Description: Antagonist activity at LH-RH receptor in Sprague-Dawley rat pituitary gland assessed as change in LHRH-stimulated LH release at 0.1 ug/ml preincubated for 4 hrs followed by LH-RH addition at 5th and 6th hr 5 mins post compound addition and measured for 6 hrs by RIA. In outline: (§1)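 Pituitaries from 20-day-old female Sprague-Dawley rats, two per 1 mL lactated Ringer's, shaken 6 h at 37 °C with medium changed each hour. Analogue added at hours 3–6. LH-RH 0.6 ng/mL medium added 5 min after peptide at hours 5 and 6. LH and FSH measured by RIA against rat standards. Change in ng/mL with SEM and p values.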

The target in assay [2] is T1, Gonadotropin-releasing hormone receptor (Rattus norvegicus). Description: Antagonist activity at LH-RH receptor in Sprague-Dawley rat pituitary gland assessed as change in LHRH-stimulated LH release at 1 ug/ml preincubated for 4 hrs followed by LH-RH addition at 5th and 6th hr 5 mins post compound addition and measured for 6 hrs by RIA. In outline: as §1
Assay [3] shares this target. The experiment in a line: Antagonist activity at LH-RH receptor in Sprague-Dawley rat pituitary gland assessed as change in LHRH-stimulated LH release at 10 ug/ml preincubated for 4 hrs followed by LH-RH addition at 5th and 6th hr 5 mins post compound addition and measured for 6 hrs by RIA. In outline: as §1
Assay [4] shares this target. Description: Antagonist activity at LH-RH receptor in Sprague-Dawley rat pituitary gland assessed as change in LHRH-stimulated LH release at 100 ug/ml preincubated for 4 hrs followed by LH-RH addition at 5th and 6th hr 5 mins post compound addition and measured for 6 hrs by RIA. In outline:
as §1

The target is the same in assay [5]. Description: Agonist activity at LH-RH receptor in Sprague-Dawley rat pituitary gland assessed as change in LH release at 100 ug/ml measured for 6 hrs by RIA. Summed up:
(§2)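 Two pituitaries from 20-day-old female Sprague-Dawley rats incubated 6 h at 37 °C in 1 mL lactated Ringer's with shaking. Medium removed hourly and replaced. Analogue alone added at hours 3–6. LH and FSH measured by RIA, expressed as ng/mL of medium against LH-LER-1240-2 and NIAMDD rat FSH RP-1 standards. Change reported with SEM.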

Assay [6] shares this target. Description: Antagonist activity at LH-RH receptor in Sprague-Dawley rat pituitary gland assessed as change in LHRH-stimulated FSH release at 0.1 ug/ml preincubated for 4 hrs followed by LH-RH addition at 5th and 6th hr 5 mins post compound addition and measured for 6 hrs by RIA. In outline:
as §1

For assay [7] the target is unchanged. The experiment in a line: Antagonist activity at LH-RH receptor in Sprague-Dawley rat pituitary gland assessed as change in LHRH-stimulated FSH release at 1 ug/ml preincubated for 4 hrs followed by LH-RH addition at 5th and 6th hr 5 mins post compound addition and measured for 6 hrs by RIA. In outline:
as §1

Assay [8] has the same target. Description: Antagonist activity at LH-RH receptor in Sprague-Dawley rat pituitary gland assessed as change in LHRH-stimulated FSH release at 10 ug/ml preincubated for 4 hrs followed by LH-RH addition at 5th and 6th hr 5 mins post compound addition and measured for 6 hrs by RIA. Summed up: as §1
Assay [9] has the same target. Description: Antagonist activity at LH-RH receptor in Sprague-Dawley rat pituitary gland assessed as change in LHRH-stimulated FSH release at 100 ug/ml preincubated for 4 hrs followed by LH-RH addition at 5th and 6th hr 5 mins post compound addition and measured for 6 hrs by RIA. Summed up:
as §1

Assay [10] has the same target. The experiment in a line: Agonist activity at LH-RH receptor in Sprague-Dawley rat pituitary gland assessed as change in FSH release at 100 ug/ml measured for 6 hrs by RIA. Summed up: as §2
In assay [11] the test system is Rattus norvegicus. Description: Antiovulatory activity in rat assessed as inhibition of ovulation at 750 ug, sc relative to vehicle-treated control. It is filed as functional. In outline: (§3)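 Rats with 4-day cycles given one sc injection of analogue in corn oil on proestrus, between 12 and 12:30 p.m. Controls received 0.3 mL corn oil. Ova shed were counted on estrus. Percent of rats with ovulation inhibited was recorded, with ova per ovulating rat ± SEM.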

Assay [12] has as its system Rattus norvegicus. Description: Antiovulatory activity in rat assessed as inhibition of ovulation at 375 ug, sc relative to vehicle-treated control. In kind it is functional. In outline:
as §3

The test system of assay [13] is Rattus norvegicus. Description: Antiovulatory activity in rat assessed as inhibition of ovulation at 1500 ug, sc relative to vehicle-treated control. It is filed as functional. Summed up:
as §3

Each structure is given as a SMILES string. Active and inactive are the calls of the source. The calls are words filed in the database; no cut-off is given here. Non-standard residues stand in square brackets, D forms with d. Residues, ends and D or L forms follow the SMILES beside them. pGlu = O=C1CC[C@@H](C(=O)O)N1

`CC(C)C[C@H](NC(=O)[C@@H](Cc1ccccc1)NC(=O)[C@H](Cc1ccc(O)cc1)NC(=O)[C@H](CO)NC(=O)[C@H](CCCNC(=N)N)NC(=O)[C@@H](Cc1ccccc1)NC(=O)[C@@H]1CCC(=O)N1)C(=O)N[C@@H](CCCNC(=N)N)C(=O)N1CCC[C@H]1C(=O)NCC(N)=O`: the Activity in assay [1] was 276 ng/mL; in assay [2] it was 51 ng/mL; in assay [3], 34 ng/mL; in assay [4], 18 ng/mL; in assay [6], 5390 ng/mL; in [7], 1390 ng/mL. Further, the Activity was 380 ng/mL in assay [8] and -133 ng/mL in assay [9]. The result in assay [5] and in assay [10] was inactive. In addition, the “inhibition (INH)” value in [11] is 40%.
Consider `CC(C)C[C@H](NC(=O)[C@@H](Cc1ccccc1)NC(=O)[C@H](Cc1ccc(O)cc1)NC(=O)[C@H](CO)NC(=O)[C@@H](NC(=O)[C@@H](Cc1ccccc1)NC(=O)[C@@H]1CCC(=O)N1)[C@@H](C)O)C(=O)N[C@@H](CCCNC(=N)N)C(=O)N1CCC[C@H]1C(=O)NCC(N)=O`, for which the Activity in assay [1] was found to be 159 ng/mL; in [2], 97 ng/mL; in assay [3] it was 18 ng/mL; in assay [4] it was 16 ng/mL; in [6] it was 5470 ng/mL; in assay [7], 2450 ng/mL. The Activity in [8] stood at 751 ng/mL; in assay [9] it was 379 ng/mL. Besides, the result in assay [5] and in assay [10] was inactive. In addition, the “inhibition (INH)” value in assay [11] was 0%.
For the compound `CC(C)C[C@H](NC(=O)[C@@H](Cc1ccccc1)NC(=O)[C@H](Cc1ccc(O)cc1)NC(=O)[C@H](CO)NC(=O)[C@@H]1CCCN1C(=O)[C@@H](Cc1ccccc1)NC(=O)[C@@H]1CCC(=O)N1)C(=O)N[C@@H](CCCNC(=N)N)C(=O)N1CCC[C@H]1C(=O)NCC(N)=O` ([pGlu][dF]PSY[dF]LRPG-NH2), the Activity in assay [1] amounted to 46 ng/mL; in assay [2], 17 ng/mL; in assay [4], 12 ng/mL; in [6], 1380 ng/mL; in assay [7], 280 ng/mL; in assay [9] it was 179 ng/mL. Besides, the result in assay [5] and in assay [10] was inactive. In addition, the “inhibition (INH)” value in [12] was found to be 20%; in [11] it was 100%.
Take `CC[C@H](C)[C@H](NC(=O)[C@@H](Cc1ccccc1)NC(=O)[C@@H]1CCC(=O)N1)C(=O)N[C@@H](CO)C(=O)N[C@@H](Cc1ccc(O)cc1)C(=O)N[C@H](Cc1c[nH]c2ccccc12)C(=O)N[C@@H](CC(C)C)C(=O)N[C@@H](CCCNC(=N)N)C(=O)N1CCC[C@H]1C(=O)NCC(N)=O`: the Activity was 143 ng/mL in assay [1]; 21 ng/mL in assay [2]; 68 ng/mL in assay [4]; 2310 ng/mL in assay [6]; -348 ng/mL in assay [7]; 645 ng/mL in assay [9]. For the same compound, the result in assay [5] and in assay [10] was inactive. In addition, in assay [11], the “inhibition (INH)” value is given as 0%.
Consider `CC(C)C[C@H](NC(=O)[C@@H](Cc1ccccc1)NC(=O)[C@H](Cc1ccc(O)cc1)NC(=O)[C@H](CO)NC(=O)CN(C)C(=O)[C@@H](Cc1ccccc1)NC(=O)[C@@H]1CCC(=O)N1)C(=O)N[C@@H](CCCNC(=N)N)C(=O)N1CCC[C@H]1C(=O)NCC(N)=O`, for which the Activity in assay [1] was found to be 339 ng/mL; in assay [2], 127 ng/mL; in assay [3], 22 ng/mL; in assay [4], 13 ng/mL; in assay [6], 4590 ng/mL; in assay [7], 3450 ng/mL. In addition, the Activity in assay [8] amounted to 518 ng/mL; in [9], 321 ng/mL. The outcome in [5] and in assay [10] was inactive. For the same compound, in [11], the “inhibition (INH)” value was 50%.
With `CSCC[C@H](NC(=O)[C@@H](Cc1ccccc1)NC(=O)[C@@H]1CCC(=O)N1)C(=O)N[C@@H](CO)C(=O)N[C@@H](Cc1ccc(O)cc1)C(=O)N[C@H](Cc1c[nH]c2ccccc12)C(=O)N[C@@H](CC(C)C)C(=O)N[C@@H](CCCNC(=N)N)C(=O)N1CCC[C@H]1C(=O)NCC(N)=O`, the Activity in assay [1] is 77 ng/mL; in assay [2], 52 ng/mL; in assay [4] it was 10 ng/mL; in assay [6] it was 3270 ng/mL; in assay [7], -291 ng/mL; in assay [9] it was -672 ng/mL. Further, the result in [5] and in assay [10] was inactive. Also, in assay [11], the “inhibition (INH)” value turned out to be 20%.
Regarding `CC(C)C[C@H](NC(=O)[C@@H](Cc1c[nH]c2ccccc12)NC(=O)[C@H](Cc1ccc(O)cc1)NC(=O)[C@H](CO)NC(=O)[C@@H](NC(=O)[C@@H](Cc1ccccc1)NC(=O)[C@@H]1CCC(=O)N1)C(C)C)C(=O)N[C@@H](CCCNC(=N)N)C(=O)N1CCC[C@H]1C(=O)NCC(N)=O`, the Activity in [1] was 44 ng/mL; in [2], -32 ng/mL; in assay [4], 7 ng/mL; in assay [6], 3010 ng/mL; in assay [7] it was -1140 ng/mL; in assay [9] it was 110 ng/mL. In addition, the outcome in assay [5] and in assay [10] was inactive. Further, the entries for the “inhibition (INH)” value in assay [11] and in assay [13] were 16% and 60%, respectively.
Take `CC(C)C[C@H](NC(=O)[C@@H](Cc1c[nH]c2ccccc12)NC(=O)[C@H](Cc1ccc(O)cc1)NC(=O)[C@H](CO)NC(=O)[C@@H](Cc1ccccc1)NC(=O)[C@@H](Cc1ccccc1)NC(=O)[C@@H]1CCC(=O)N1)C(=O)N[C@@H](CCCNC(=N)N)C(=O)N1CCC[C@H]1C(=O)NCC(N)=O`: the Activity in assay [1] was 97 ng/mL; in assay [2] it was 39 ng/mL; in assay [4], 10 ng/mL; in assay [6], 2120 ng/mL; in [7] it was 70 ng/mL; in [9], -814 ng/mL. In addition, the result in [5] and in [10] was inactive. For the same compound, in assay [11], the “inhibition (INH)” value is on record as 40%.

For the origin of these results see ChEMBL document CHEMBL3244155, “Inhibitory analogues of the luteinizing hormone-releasing hormone having D-aromatic residues in positions 2 and 6 and variation in position 3” (1978).
